We go through 18 molecules from ChEMBL document CHEMBL3102768, “Synthesis, biological evaluation and SAR of 3-benzoates of ingenol for treatment of actinic keratosis and non-melanoma skin cancer” (Bioorg Med Chem Lett, 2014).

Each structure is given as a SMILES string. Some results are limits rather than exact numbers.

The target of series [1] is Protein kinase C delta type (Homo sapiens, UniProt Q05655). Description: Activation of PKCdelta (unknown origin) after 40 mins. Summed up: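 In vitro PKCδ phosphorylation of a PKC peptide substrate, with 0.05 mg/mL phosphatidylserine and no diacylglycerol. Compounds were tested as a twelve-point semilog dilution series starting at 10 µM. The reaction was started with ATP and run 40 min at room temperature.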
Protein kinase C delta type, sequence (Q05655 whole entry): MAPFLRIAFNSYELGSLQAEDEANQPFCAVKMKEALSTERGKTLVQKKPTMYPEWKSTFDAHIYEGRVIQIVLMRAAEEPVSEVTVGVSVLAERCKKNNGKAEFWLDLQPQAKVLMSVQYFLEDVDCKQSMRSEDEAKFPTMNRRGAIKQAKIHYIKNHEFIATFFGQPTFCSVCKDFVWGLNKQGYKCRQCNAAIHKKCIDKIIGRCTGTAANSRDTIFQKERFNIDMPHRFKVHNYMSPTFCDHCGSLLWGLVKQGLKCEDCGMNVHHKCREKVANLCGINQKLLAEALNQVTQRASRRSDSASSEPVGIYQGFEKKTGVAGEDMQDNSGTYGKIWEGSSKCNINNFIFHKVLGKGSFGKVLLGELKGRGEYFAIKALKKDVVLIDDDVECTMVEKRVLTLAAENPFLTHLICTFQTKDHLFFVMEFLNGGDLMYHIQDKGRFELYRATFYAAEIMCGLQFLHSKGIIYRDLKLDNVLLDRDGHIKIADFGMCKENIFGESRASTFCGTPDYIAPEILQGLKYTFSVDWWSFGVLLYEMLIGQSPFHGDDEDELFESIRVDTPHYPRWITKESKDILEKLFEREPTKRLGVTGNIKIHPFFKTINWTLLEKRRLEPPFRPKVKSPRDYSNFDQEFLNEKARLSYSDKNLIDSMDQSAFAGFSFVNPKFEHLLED

Series [2] relates to Keratinocyte. Description: Induction of proimflammatory activity in human primary epidermal keratinocytes assessed as TNFalpha release after 6 hrs relative to ingenol 3-angelate. The series is classed as functional. The method in brief: (§1)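 Adult log-phase primary epidermal keratinocytes were seeded at 10,000 cells/well. Cells were incubated with titrated compound for 6 h at 37 °C in 5% CO2. Secreted TNFα was measured by Meso Scale 4-spot cytokine plates. EC50 and Emax were referenced to the maximal response of ingenol 3-angelate.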

Series [3] can be described thus: Immunostimulatory activity in polymorphonuclear leukocytes (unknown origin) assessed as induction of oxidative burst after 40 mins by fluorescence assay. The series is classed as functional, cell-based. The method in brief:
(§2)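 PMN were isolated from fresh buffy coats. Cells were incubated 40 min at ambient temperature with titrated compound (top concentration 10 µM) pre-mixed with hydroethidine. Respiratory burst was read as fluorescence at ex 485/em 579 nm. EC50 is the concentration giving 50% of the maximum effect of ingenol 3-angelate; Emax is the maximal response relative to it.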

For series [4], the system named is Keratinocyte. Description: Induction of proimflammatory activity in human primary epidermal keratinocytes assessed as IL-8 release after 6 hrs relative to ingenol 3-angelate. The series is classed as functional. The method in brief:
(§3)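 Adult log-phase primary epidermal keratinocytes were seeded at 10,000 cells/well. Cells were incubated with titrated compound for 6 h at 37 °C in 5% CO2. Secreted IL8 was measured by Meso Scale 4-spot cytokine plates or by HTRF. EC50 and Emax were referenced to the maximal response of ingenol 3-angelate.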

The nature of series [5]: Immunostimulatory activity in polymorphonuclear leukocytes (unknown origin) assessed as induction of oxidative burst after 40 mins by fluorescence assay relative to ingenol 3-angelate. The series is classed as functional. The method in brief: as §2
Series [6] deals with HeLa. The series is described as follows: Induction of necrosis in human HeLa cells assessed as remaining metabolic activity after 30 mins by resazurin dye-based assay. As to conditions: 0.5 h, read-out: LC50 (the source's name). The series is classed as functional. Summed up:
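HeLa cells were exposed to increasing concentrations up to 400 µM for 30 min at 37 °C. Metabolic activity was then measured with a resazurin-based dye (PrestoBlue). LC50 is the concentration giving 50% loss of metabolic activity.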
In general terms: The colour change of resazurin is a common sign of viable cells or microbes.

Series [7] concerns Keratinocyte. The series is described as follows: Induction of proimflammatory activity in human primary epidermal keratinocytes assessed as TNFalpha release after 6 hrs. The series is classed as functional, cell-based. The method in brief:
as §1

Series [8] in a line: Chemical stability of the compound in aqueous buffer with less than 30% organic solvent assessed as compound recovery at pH 7.4 measured over 16 hrs by HPLC analysis. The series is classed as physicochemical. As to conditions: read-out: Drug recovery. Summed up:
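A DMSO stock was diluted into pre-heated (37 °C) aqueous buffer pH 7.4 to ≤30% v/v organic content. The solution was held at 37 °C in the HPLC autosampler and injected within 5 min, then repeatedly over 16 h. Recovery was taken from the decrease in compound peak area, with UV detection normally at 270 nm.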

The test system of series [9] is Keratinocyte. Description: Induction of proimflammatory activity in human primary epidermal keratinocytes assessed as IL-8 release after 6 hrs. The format is functional, cell-based. The method in brief: as §3

As a reminder, the EC50 is the concentration at which the effect is half-maximal. As usually defined, the Emax is the greatest response seen or fitted, relative to the assay's reference. `CC1=C[C@]23C(=O)[C@@H](C=C(CO)[C@@H](O)[C@]2(O)[C@H]1OC(=O)c1ccccc1)[C@H]1[C@@H](C[C@H]3C)C1(C)C`: the EC50 is 0.0061 µM in series [1] and 0.006 µM in series [3]. The Emax in series [2] is 60%; in series [4], 54%; in series [5], 110%.
`CNc1cccc(Cl)c1C(=O)O[C@H]1C(C)=C[C@]23C(=O)[C@@H](C=C(CO)[C@@H](O)[C@]12O)[C@H]1[C@@H](C[C@H]3C)C1(C)C`: the maximal response (Emax) worked out at 97% in [2], 105% in [4] and 124% in series [5]. The CC50 in series [6] was determined as 145 µM. The EC50 came out at 0.021 µM in series [7], 0.021 µM in series [3] and 0.018 µM in series [9]. The remaining at 16 h in [8] is greater than 95%.
`CNc1cccc(F)c1C(=O)O[C@H]1C(C)=C[C@]23C(=O)[C@@H](C=C(CO)[C@@H](O)[C@]12O)[C@H]1[C@@H](C[C@H]3C)C1(C)C`: the maximal response (Emax) in [2] is 174%; in series [4], 145%; in series [5] it was 123%. The CC50 in series [6] turned out to be 152 µM. Besides, the half-maximal effective concentration (EC50) in series [7] was found to be 0.0041 µM; in series [3], 0.0093 µM; in series [9] it was 0.003 µM. In addition, the remaining at 16 h in series [8] amounted to 74%.
Take `CC1=C[C@]23C(=O)[C@@H](C=C(CO)[C@@H](O)[C@]2(O)[C@H]1OC(=O)c1c(C)cccc1NCc1ccccc1)[C@H]1[C@@H](C[C@H]3C)C1(C)C`: the results for the maximum response (Emax) in series [2], in [4] and in series [5] were 126%, 122% and 103%, respectively. Further, in series [6], the CC50 came out at 187 µM. In addition, the EC50 was 0.0076 µM in [7], 0.042 µM in series [3] and 0.0038 µM in series [9]. Besides, the remaining at 16 h in series [8] was greater than 95%.
`COc1cccc(NCc2ccccc2)c1C(=O)O[C@H]1C(C)=C[C@]23C(=O)[C@@H](C=C(CO)[C@@H](O)[C@]12O)[C@H]1[C@@H](C[C@H]3C)C1(C)C`: the Emax in series [2] amounted to 120%; in [4], 117%; in series [5], 112%. Moreover, the CC50 in [6] came out at 400 µM. The concentration for a half-maximal effect (EC50) worked out at 0.019 µM in series [7], 0.023 µM in series [3] and 0.0066 µM in series [9]. Also, the remaining at 16 h in series [8] is greater than 95%.
On to `CC1=C[C@]23C(=O)[C@@H](C=C(CO)[C@@H](O)[C@]2(O)[C@H]1OC(=O)c1ccccc1C)[C@H]1[C@@H](C[C@H]3C)C1(C)C`, for which the maximal response (Emax) in series [2] was found to be 64%; in [4], 58%; in [5], 107%. Besides, in series [6], the CC50 amounted to 115 µM. Also, the EC50 in [7] stood at 0.013 µM; in series [3] it was 0.0057 µM; in [9], 0.015 µM. Also, the remaining at 16 h in [8] came to 73%.
Regarding `CC1=C[C@]23C(=O)[C@@H](C=C(CO)[C@@H](O)[C@]2(O)[C@H]1OC(=O)c1ccccc1C(C)C)[C@H]1[C@@H](C[C@H]3C)C1(C)C`, the maximal response (Emax) in [2] came out at 96%; in [4], 86%; in series [5], 120%. In [6], the CC50 turned out to be 110 µM. Moreover, the EC50 in series [7] came to 0.0057 µM; in [3], 0.011 µM; in series [9], 0.0044 µM. In addition, the remaining at 16 h in [8] was found to be 70%.
Take `CC1=C[C@]23C(=O)[C@@H](C=C(CO)[C@@H](O)[C@]2(O)[C@H]1OC(=O)c1ccccc1OC(C)C)[C@H]1[C@@H](C[C@H]3C)C1(C)C`: the maximum response (Emax) in series [2] is 101%; in series [4], 105%; in series [5], 113%. For the same molecule, the CC50 in [6] turned out to be 192 µM. In addition, the EC50 in series [7] is 0.004 µM; in series [3], 0.0087 µM; in series [9], 0.0027 µM. Also, the remaining at 16 h in [8] amounted to 65%.
`CC1=C[C@]23C(=O)[C@@H](C=C(CO)[C@@H](O)[C@]2(O)[C@H]1OC(=O)c1ccccc1N)[C@H]1[C@@H](C[C@H]3C)C1(C)C`: the results for the Emax in series [2], in series [4] and in series [5] were 112%, 101% and 116%, respectively. In addition, the CC50 in series [6] is 199 µM. Moreover, the EC50 came to 0.0055 µM in [7], 0.015 µM in series [3] and 0.0034 µM in [9]. In series [8], the remaining at 16 h stood at 58%.
For `CC1=C[C@]23C(=O)[C@@H](C=C(CO)[C@@H](O)[C@]2(O)[C@H]1OC(=O)c1ccccc1NCc1ccccc1)[C@H]1[C@@H](C[C@H]3C)C1(C)C`, the figures for the maximum response (Emax) in [2], in [4] and in [5] were 128%, 115% and 127%, respectively. In [6], the CC50 came out at 168 µM. Besides, the concentration for a half-maximal effect (EC50) in [7] stood at 0.0015 µM; in [3] it was 0.0086 µM; in [9], 0.0012 µM. Besides, the remaining at 16 h in series [8] was 65%.
Consider `CCCCCCCCCCCCNc1ccccc1C(=O)O[C@H]1C(C)=C[C@]23C(=O)[C@@H](C=C(CO)[C@@H](O)[C@]12O)[C@H]1[C@@H](C[C@H]3C)C1(C)C`, for which the maximum response (Emax) is 150% in [2], 111% in series [4] and 78% in series [5]. Also, in series [6], the CC50 was determined as 400 µM. In addition, the EC50 in series [7] turned out to be 0.014 µM; in series [3], 0.025 µM; in series [9], 0.016 µM.
In the case of `CCCCCCCCCCCCCCCCNc1ccccc1C(=O)O[C@H]1C(C)=C[C@]23C(=O)[C@@H](C=C(CO)[C@@H](O)[C@]12O)[C@H]1[C@@H](C[C@H]3C)C1(C)C`, the results for the Emax in [2], in [4] and in series [5] were 120%, 125% and 94%, respectively. Moreover, the concentration giving a half-maximal response (EC50) is 0.2 µM in series [7], 1.34 µM in series [3] and 0.061 µM in series [9]. Moreover, in series [8], the remaining at 16 h is 90%.
As to `CC1=C[C@]23C(=O)[C@@H](C=C(CO)[C@@H](O)[C@]2(O)[C@H]1OC(=O)c1c(C)cccc1Cl)[C@H]1[C@@H](C[C@H]3C)C1(C)C`, the Emax in [2] turned out to be 52%; in series [4] it was 52%; in series [5], 130%. Also, the CC50 in series [6] stood at 126 µM. Besides, the EC50 stood at 0.054 µM in [7], 0.0066 µM in series [3] and 0.051 µM in [9]. In series [8], the remaining at 16 h is greater than 95%.
Consider `COc1cccc(N)c1C(=O)O[C@H]1C(C)=C[C@]23C(=O)[C@@H](C=C(CO)[C@@H](O)[C@]12O)[C@H]1[C@@H](C[C@H]3C)C1(C)C`, for which the Emax in series [2] was found to be 83%; in series [4], 111%; in series [5], 109%. Further, the values for the EC50 in series [7], in series [3] and in [9] were 0.108 µM, 0.025 µM and 0.041 µM, respectively. Besides, the remaining at 16 h in series [8] is greater than 95%.
Consider `CC1=C[C@]23C(=O)[C@@H](C=C(CO)[C@@H](O)[C@]2(O)[C@H]1OC(=O)c1c(N)cccc1Cl)[C@H]1[C@@H](C[C@H]3C)C1(C)C`, for which the figures for the maximum response (Emax) in series [2], in [4] and in [5] were 108%, 104% and 161%, respectively. The CC50 in [6] was 185 µM. In addition, the results for the EC50 in series [7], in [3] and in series [9] were 0.028 µM, 0.0071 µM and 0.02 µM, respectively. For the same molecule, the remaining at 16 h in series [8] is 93%.
For `CC1=C[C@]23C(=O)[C@@H](C=C(CO)[C@@H](O)[C@]2(O)[C@H]1OC(=O)c1c(N)cccc1F)[C@H]1[C@@H](C[C@H]3C)C1(C)C`, the maximal effect (Emax) was 104% in series [2], 104% in series [4] and 133% in series [5]. In addition, the CC50 in [6] was 201 µM. Also, the EC50 in series [7] amounted to 0.01 µM; in series [3], 0.012 µM; in series [9], 0.0086 µM. The remaining at 16 h in series [8] worked out at 66%.
As to `CNc1cccc(C)c1C(=O)O[C@H]1C(C)=C[C@]23C(=O)[C@@H](C=C(CO)[C@@H](O)[C@]12O)[C@H]1[C@@H](C[C@H]3C)C1(C)C`, the Emax in series [2] is 143%; in series [4], 127%; in series [5], 136%. In addition, the CC50 in [6] was found to be 105 µM. Further, the EC50 was determined as 0.016 µM in series [7], 0.046 µM in series [3] and 0.012 µM in series [9]. In addition, in series [8], the remaining at 16 h is greater than 95%.
On to `C/C=C(/C)C(=O)O[C@H]1C(C)=C[C@]23C(=O)[C@@H](C=C(CO)[C@@H](O)[C@]12O)[C@H]1[C@@H](C[C@H]3C)C1(C)C` [INGENOL MEBUTATE], for which, in [6], the CC50 was found to be 230 µM. Also, in [3], the EC50 was determined as 0.0087 µM.
